In the library only some 3.8% were active in any assay of this set; here they are far more common.
V-ATPase pH: regulators of yeast V-ATPase proton pumping, primary screen, pHLuorin cytosolic pH fluorescence | S. cerevisiae | response, % at 10 µM | 350,000 compounds, 0.37% hits | AID 504577, 2011; in the data active means response mostly above about 7.3%, no sharp cut-off; inactive means mostly below about 5.4%; further: actives read high
rCAG binder: binders of r(CAG) RNA repeats, primary screen, biochemical, fluorescence. inhibition, % at 3 µM. 370,000 compounds, 1.3% hits. AID 651821, 2012. r(CAG) RNA repeat, TO-PRO-1 dye displacement fluorescence;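 active means inhibition above the plate cutoff, the mean of all test compounds on that plate plus 3 SD, cut at about 35% in these data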;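 further: higher means more dye released from RNA so lower well fluorescence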
Beta2AR agonist: beta2AR agonists driving receptor internalization, primary screen, cell-based, FAP fluorogen, flow cytometry. response, % (test concentration not listed). Beta-2 adrenergic receptor (Homo sapiens), P07550. 340,000 compounds, 0.43% hits. AID 504454, 2011. Am2.2-beta2AR cells;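 active means response above a set limit, near 3 SD of response in nonfluorescent compounds, cut at about 42% in these data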
Target sequence (P07550 whole entry, looked up): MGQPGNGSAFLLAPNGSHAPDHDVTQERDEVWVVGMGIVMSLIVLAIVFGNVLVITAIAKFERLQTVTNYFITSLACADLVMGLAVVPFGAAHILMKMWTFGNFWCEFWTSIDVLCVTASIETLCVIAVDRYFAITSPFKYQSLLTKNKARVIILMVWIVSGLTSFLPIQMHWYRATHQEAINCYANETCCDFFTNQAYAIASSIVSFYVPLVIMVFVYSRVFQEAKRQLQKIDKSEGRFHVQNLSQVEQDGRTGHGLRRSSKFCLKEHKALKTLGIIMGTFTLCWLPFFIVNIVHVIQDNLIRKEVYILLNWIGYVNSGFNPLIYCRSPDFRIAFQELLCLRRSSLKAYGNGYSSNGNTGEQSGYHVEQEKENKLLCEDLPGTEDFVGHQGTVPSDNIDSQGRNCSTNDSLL
T cell modulator: modulators of CD8 T cell-vesicle binding, primary screen, mouse 2C CD8+ T cells, flow cytometry | response (vesicle binding), % at 7 µM | 2C CD8+ T cell-vesicle binding; active compounds read low | 330,000 compounds, 0.068% hits;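 active means response, share of CD8 T cells binding vesicles, and their 90th percentile fluorescence all below set limits, cut at about 80% in these data, passing the limit was not always enough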;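 further: values below 100% mean blocked vesicle binding to the CD8+ T cells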
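Also added: QL9-peptide-loaded Drosophila micro-vesicles bearing Ld, ICAM-1 and B7-1; Test system: purified 2C TCR transgenic mouse naive CD8+ T cells; Measured by: cytometric PE anti-B7-1 and Alexa647 anti-CD8 signals after 1% paraformaldehyde fixation; Timing: binding step 1.5 h, 37 °C, antibody labelling 20 min, ice.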
MPTP inh: mitochondrial permeability transition pore inhibitors, primary screen, biochemical, isolated mouse mitochondria, absorbance; Ca2+ swelling absorbance, 30 min; inhibition, % at 10 µM; 360,000 compounds, 1.4% hits; AID 602449, 2012;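 active means inhibition of 50% or more, scaled per plate between neutral and stimulator controls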
Exocytosis inh: LAMP-1 surface exposure blockers, TALL-104 cells – cell-based, flow cytometry, MLPCN library, primary screen; TALL-104 LAMP-1 surface exposure; cells stimulated with thapsigargin and PMA; inhibition, % at 10 µM; 360,000 compounds, 0.66% hits;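 active means inhibition above about 55%, limit read from the data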
Granule exo CP1: inhibitors of lytic granule exocytosis, confirmation, TALL-104 cells, flow cytometry, Cherry Pick01 | shares compounds with Exocytosis inh | LAMP-1 externalization; stimulated with PMA plus thapsigargin | inhibition, % at 10 µM | 1,500 compounds, 11% hits; in the data active means inhibition above about 60%
A number is an active result; . = inactive; / = no result given.

SMILES	V-ATPase pH	rCAG binder	Beta2AR agonist	T cell modulator	MPTP inh	Exocytosis inh	Granule exo CP1
CS(=O)(=O)NCCCCNc1ccc(C(F)(F)F)cc1[N+](=O)[O-]	.	.	.	.	.	.	/
COc1cc(/C=N/Nc2ccc(S(N)(=O)=O)cc2[N+](=O)[O-])cc(OC)c1O	.	.	.	.	.	.	/
CN(C)S(=O)(=O)c1cccc(NC(=O)c2ccccc2OCc2ccc(F)cc2)c1	.	.	.	.	.	102.2	.
CS(=O)(=O)c1ncc(Cl)c(C(=O)Nc2ccc(OC(F)F)cc2)n1	.	/	.	.	.	.	/
Cc1ccc(NS(=O)(=O)c2cc(Br)cnc2N)c(Cl)c1	.	.	.	.	.	.	/
CN(c1ccccc1)S(=O)(=O)c1cccc(C(=O)NCCc2c[nH]c3ccccc23)c1	.	.	.	.	.	65.7	86.0
CN(C)CCCNc1ncnc2sc(-c3ccccc3)cc12	.	.	.	.	.	.	/
CCOC(=O)C1(Cc2cccc(OC)c2)CCN(C/C=C/c2ccccc2)CC1	.	.	.	.	.	64	.
Cc1cncn1CCc1nc2c3ccccc3nc(SCC(=O)Nc3cccc(Cl)c3)n2n1	.	.	.	.	.	68.5	81.0
CC(CC12CC3CC(CC(C3)C1)C2)NCc1ccccc1O (stereo not drawn)	.	.	.	.	.	61	.
CCOC(=O)C1(Cc2ccccc2)CCN(Cc2ccc(C)s2)CC1	.	.	.	.	.	64	.
O=S(=O)(c1ccc(Br)s1)N1CCN(c2ccc(F)cc2)CC1	.	.	.	.	.	66	.
O=c1oc2ccccc2c2c1nc(C(F)(F)F)n2-c1ccccc1	.	.	.	.	.	67	.
CCc1ccc(CCNC(=O)OC2CC3CC2[C@H]2CCCCN2C3)cc1 (stereo partly drawn)	/	.	/	/	/	/	/
CCC(=O)N1CCc2cc(Br)c(S(=O)(=O)NC3CCN(Cc4ccccc4)CC3)cc21	/	.	/	/	/	/	/
COc1ccc(NC(=O)N(C2CCCCC2)C2CCN(C(C)C)CC2)c(OC)c1	.	.	.	/	.	70.2	.
COC(=O)[C@]12C[C@H](CC(=O)NCCc3ccccc3OC)C(=O)N(Cc3ccco3)C1=C[C@H](C1CCCC1)O[C@@H]2C	/	.	/	/	/	/	/
COC(=O)c1ccccc1NC(=O)Cn1nnc(-c2ccc3c(c2)OCO3)n1	.	.	.	.	.	.	/
Cc1ccc(NC(=O)C2CCCN(c3nnc(-n4cccc4)s3)C2)cc1C (stereo not drawn)	/	.	/	/	/	/	/
COc1ccc2oc(=N)c(-c3nnc4n3CCCCC4)cc2c1	.	.	.	.	.	56	.
O=C(CN1C(=O)NC2(CCCCCC2)C1=O)NCCc1ccc(F)cc1	.	.	.	.	.	.	/
CC(C)CN1C(=O)[C@]2(CC(=O)N(C)C2c2ccccc2)c2cc(-n3cc(C4=CCCCC4)nn3)ccc21 (stereo partly drawn)	/	.	/	/	/	/	/
Cc1ccccc1OCC(=O)Nc1ccncc1	.	.	.	.	.	.	/
COc1ccc(-c2oc3ncnc(NCCCN(C)C)c3c2-c2ccc(OC)cc2)cc1	.	.	.	.	.	69	.
O=C1CC(Cc2ccccc2)C(=O)N1CCc1ccc2c(c1)OCO2 (stereo not drawn)	.	.	.	.	.	76.5	.
SMILES	V-ATPase pH	rCAG binder	Beta2AR agonist	T cell modulator	MPTP inh	Exocytosis inh	Granule exo CP1
O=S(=O)(Nc1cc(Sc2ncn[nH]2)c(O)c2ccccc12)c1ccccc1	.	.	.	/	.	101.0	103.4
COc1ccc(Nc2nc(-c3sc(C)nc3C)cs2)cc1	.	.	.	.	.	81.8	.
COc1ccc(N2CCOCC2)c(NC(=O)c2cc3ccccc3o2)c1	.	.	.	.	.	75	.
CCOC(=O)c1c(NC(=O)c2ccn(CC)n2)sc2c1CCC2	.	.	.	.	.	80	.
C=CS(=O)(=O)N[C@@H](CSSC[C@H](NS(=O)(=O)C=C)C(=O)OC)C(=O)OC	/	.	/	/	/	/	/
COc1cccc2c1C(=O)c1ccc3ccccc3c1C2=O	.	/	.	.	.	61	78
Cc1cccc(-c2nc(CS(=O)CC(=O)NCCc3ccc(Cl)cc3)c(C)o2)c1 (stereo not drawn)	.	.	.	.	.	58	.
CC1(OC(=O)CCc2ccccc2)C(=O)C=C2C=C(c3ccc(C#N)cc3)N(C(CO)CO)C=C2C1=O (stereo not drawn)	.	.	.	.	.	71	.
CN(c1ccccc1)S(=O)(=O)c1ccc2ccccc2c1	.	.	.	.	.	65.3	.
Cc1ccc2sc(N(CCCN(C)C)C(=O)CCS(=O)(=O)c3ccccc3)nc2c1C	.	.	.	.	.	84	.
COC(=O)C[C@@H]1CC[C@@H]2[C@H](COc3ccc(NC(=O)Nc4c(C)noc4C)cc3C(=O)N2C)O1	/	.	/	/	/	/	/
CC(=O)c1c(C)[nH]c(C(=O)Nc2nc(C)cs2)c1C	.	.	.	.	.	.	/
CC(C)CNC(=O)OCc1cn(Cc2cccc(F)c2)nn1	/	.	/	/	/	/	/
O=C(NCCCN1CCCC1=O)C1CCN(S(=O)(=O)c2cc(C(F)(F)F)ccc2Cl)CC1	.	.	.	.	.	89.8	.
COn1c(SCc2ccccc2)nc2ccccc2c1=O	.	.	.	.	.	.	/
CCN(CC)S(=O)(=O)c1ccc(S(=O)(=O)N2CCC(N3CCCCC3)CC2)cc1	.	.	.	.	.	62.1	.
O=C(COCc1ccncc1)N1CCN(c2ccc(F)cc2Cl)CC1	/	.	/	/	/	/	/
COc1ccc(OC)c(C2=Nn3c(nnc3C3CCCCC3)SC2)c1	.	.	.	.	.	73	.
COc1ccc(CCNCc2cc(C)n(-c3ccc(OC)cc3)c2C)cc1	.	.	.	.	.	61	.
COCCCn1c(SCC(=O)NCc2ccco2)nc2sc3c(c2c1=O)CCC3	.	.	.	.	.	.	/
Cc1cccc(CC2CC(=O)N(CCc3ccc4c(c3)OCO4)C2=O)c1 (stereo not drawn)	.	.	.	.	.	.	/
COc1ccc(OC)c(S(=O)(=O)N(CCc2ccc(OC)c(OC)c2)Cc2cccs2)c1	/	.	/	/	/	/	/
CCCS(=O)(=O)NC(=O)C1(C)CCN(C(=O)COc2ccc(Cl)cc2Cl)C1 (stereo not drawn)	/	.	/	/	.	61.2	.
COCc1[nH]nc2c1C(c1ccc(C)cc1)NC2=O (stereo not drawn)	/	.	/	/	/	/	/
COc1ccc2nc(N3C(=O)CNC3=S)sc2c1	.	.	.	.	.	.	/
Cc1ccccc1NC(=O)Cn1nnc(-c2ccc(CN3CCC(C)CC3)cc2)n1	.	.	.	.	.	.	/
CC1(C(=O)NS(=O)(=O)c2ccc(Cl)cc2)CCN1C(=O)Cc1ccsc1 (stereo not drawn)	/	.	/	/	.	78	.
